Results taken from ChEMBL document CHEMBL2151038, “Synthesis, characterization and biological evaluation of some novel 2,4-thiazolidinediones as potential cytotoxic, antimicrobial and antihyperglycemic agents” (Bioorg Med Chem Lett, 2012).
Values after ≈ are worked out from the molar mass of the structure shown.

Experiments:
Escherichia coli = experiment: Antibacterial activity against Escherichia coli NCIM 2065 after 24 hrs by NCCLS agar well diffusion method; assay type: functional; settings: NCIM 2065, 24 h
In short: (§1)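 Nutrient agar seeded with 0.1 mL bacterial suspension (10⁵ CFU/mL in 0.85% saline). 6 mm wells filled with 0.1 mL compound. Plates in triplicate, 37 ± 0.5 °C for 24 h. MIC = lowest concentration giving complete growth inhibition.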

Penicillium chrysogenum = experiment: Antifungal activity against Penicillium chrysogenum NCIM 738 after 48 hrs by NCCLS agar well diffusion method; assay type: functional; settings: NCIM 738, 48 h
In short: (§2)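 Spore suspensions in sterile distilled water adjusted to 10⁶ CFU/mL, 0.1 mL spread on potato-dextrose agar. 6 mm wells received 0.1 mL compound in 1% DMSO (final 16–512 µg/mL). Controls: 1% DMSO and ketoconazole (16 µg/mL). Triplicate plates, 48 h at 28 ± 0.2 °C. MIC = lowest concentration completely inhibiting growth.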

Aspergillus oryzae = experiment: Antifungal activity against Aspergillus oryzae NCIM 643 after 48 hrs by NCCLS agar well diffusion method; assay type: functional; settings: NCIM 643, 48 h; in short: as §2
Micrococcus luteus = experiment: Antibacterial activity against Micrococcus luteus NCIM 2155 after 24 hrs by NCCLS agar well diffusion method; assay type: functional; settings: NCIM 2155, 24 h; in short: as §1
Rattus norvegicus [1] = experiment: Antihyperglycemic activity in streptozotocin-induced type 2 diabetic Wistar albino rat assessed as reduction in plasma glucose level at 10 mg/kg, po by glucometer; assay type: functional
In short: (§3)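 Wistar albino rats of either sex, 150–200 g, fasted 16 h. Diabetes induced by nicotinamide 150 mg/kg, then STZ 65 mg/kg in citrate buffer pH 4.5. Glucose confirmed after 48 h. Groups of six. Oral dosing as 0.25% sodium CMC suspension at 10, 30 or 50 mg/kg. Rosiglitazone was the reference. Retro-orbital plasma glucose measured by glucometer before dosing and at 1, 2, 4, 6, 8, 12 and 24 h. Results as mean ± SEM, compared by ANOVA, t-test and Dunnett's test.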

Bacillus pumilus = experiment: Antibacterial activity against Bacillus pumilus NCIM 2327 after 24 hrs by NCCLS agar well diffusion method; assay type: functional; settings: NCIM 2327, 24 h; in short: as §1
Proteus vulgaris = experiment: Antibacterial activity against Proteus vulgaris NCIM 2813 after 24 hrs by NCCLS agar well diffusion method; assay type: functional; settings: NCIM 2813, 24 h; in short: as §1
Bacillus subtilis = experiment: Antibacterial activity against Bacillus subtilis NCIM 2063 after 24 hrs by NCCLS agar well diffusion method; assay type: functional; settings: NCIM 2063, 24 h; in short: as §1
Rattus norvegicus [2] = experiment: Antihyperglycemic activity in streptozotocin-induced type 2 diabetic Wistar albino rat assessed as reduction in plasma glucose level at 30 mg/kg, po by glucometer; assay type: functional; in short: as §3
[3] = Toxicity in mouse assessed as changes in vital functions; assay type: organism-based; settings: in vivo
Aspergillus niger = experiment: Antifungal activity against Aspergillus niger NCIM 548 after 48 hrs by NCCLS agar well diffusion method; assay type: functional; settings: NCIM 548, 48 h; in short: as §2
Klebsiella pneumoniae = experiment: Antibacterial activity against Klebsiella pneumoniae NCIM 5082 after 24 hrs by NCCLS agar well diffusion method; assay type: functional; settings: NCIM 5082, 24 h; in short: as §1
Pseudomonas aeruginosa = experiment: Antibacterial activity against Pseudomonas aeruginosa NCIM 2036 after 24 hrs by NCCLS agar well diffusion method; assay type: functional; settings: NCIM 2036, 24 h; in short: as §1
Staphylococcus aureus = experiment: Antibacterial activity against Staphylococcus aureus NCIM 2079 after 24 hrs by NCCLS agar well diffusion method; assay type: functional; settings: NCIM 2079, 24 h; in short: as §1
Rattus norvegicus [4] = experiment: Antihyperglycemic activity in streptozotocin-induced type 2 diabetic Wistar albino rat assessed as reduction in plasma glucose level at 50 mg/kg, po by glucometer; assay type: functional; in short: as §3
Candida albicans = experiment: Antifungal activity against Candida albicans NCIM 3102 after 48 hrs by NCCLS agar well diffusion method; assay type: functional; settings: NCIM 3102, 48 h; in short: as §2
Rattus norvegicus [5] = experiment: Antihyperglycemic activity in po dosed streptozotocin-induced type 2 diabetic Wistar albino rat assessed as reduction in plasma glucose level by glucometer; assay type: functional, organism-based; in short: as §3
Artemia salina = experiment: Cytotoxicity in brine shrimps larvae assessed as mortality after 24 hrs; assay type: functional; settings: read-out: ED50 (the source's name)
In short: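 Artemia salina nauplii hatched 38 h under constant aeration in sterile brine (sea salt 38 g/L, pH 8.5 with 1 N NaOH). Ten nauplii per vial were exposed to a range of compound concentrations at 37 °C for 24 h under incandescent light, alongside vehicle-treated controls. Survivors were counted, % lethality was taken from mean survivors versus control, and ED50 came from probit analysis.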

Row | Structure (SMILES) | MIC (Escherichia coli) [µg/mL] | MIC (Penicillium chrysogenum) [µg/mL] | MIC (Aspergillus oryzae) [µg/mL] | MIC (Micrococcus luteus) [µg/mL] | Activity (Rattus norvegicus [1]) [mg/dL] | MIC (Bacillus pumilus) [µg/mL] | MIC (Proteus vulgaris) [µg/mL] | MIC (Bacillus subtilis) [µg/mL] | Activity (Rattus norvegicus [2]) [mg/dL] | MTD [3] [mg/kg] | MIC (Aspergillus niger) [µg/mL] | MIC (Klebsiella pneumoniae) [µg/mL] | MIC (Pseudomonas aeruginosa) [µg/mL] | MIC (Staphylococcus aureus) [µg/mL] | Activity (Rattus norvegicus [4]) [mg/dL] | MIC (Candida albicans) [µg/mL] | Activity (Rattus norvegicus [5]) | EC50 (Artemia salina) [µg/mL]
1 | Cc1ccc(C(=O)/C=C/c2ccc(/C=C3\SC(=O)NC3=O)cc2)cc1 | 32 (≈ 91.6 µM) | 64 (≈ 183 µM) | 64 (≈ 183 µM) | 64 (≈ 183 µM) | 17.66 | 32 (≈ 91.6 µM) | 64 (≈ 183 µM) | 32 (≈ 91.6 µM) | 21.81 | 2000 | 256 (≈ 733 µM) | 64 (≈ 183 µM) | 32 (≈ 91.6 µM) | 32 (≈ 91.6 µM) | 28.72 | 256 (≈ 733 µM) | Dose-dependent effect | 19.7 (≈ 56.3 µM)
2 | O=C1NC(=O)/C(=C/c2ccc(/C=C/C(=O)c3ccc([N+](=O)[O-])cc3)cc2)S1 | 512 (≈ 1350 µM) | 256 (≈ 673 µM) | 512 (≈ 1350 µM) | 512 (≈ 1350 µM) | 13.63 | 512 (≈ 1350 µM) | 512 (≈ 1350 µM) | 256 (≈ 673 µM) | 16.74 | 2000 | 512 (≈ 1350 µM) | 512 (≈ 1350 µM) | 256 (≈ 673 µM) | 512 (≈ 1350 µM) | 22.73 | 256 (≈ 673 µM) | Dose-dependent effect | 49.3 (≈ 130 µM)
3 | Cc1cccc(C(=O)/C=C/c2ccc(/C=C3\SC(=O)NC3=O)cc2)c1O | 64 (≈ 175 µM) | 256 (≈ 701 µM) | 128 (≈ 350 µM) | 512 (≈ 1400 µM) | 36.76 | 128 (≈ 350 µM) | 32 (≈ 87.6 µM) | 64 (≈ 175 µM) | 43.14 | 2000 | 128 (≈ 350 µM) | 64 (≈ 175 µM) | 64 (≈ 175 µM) | 128 (≈ 350 µM) | 49.99 | 64 (≈ 175 µM) | Dose-dependent effect | 33.1 (≈ 90.6 µM)
4 | O=C1NC(=O)/C(=C/c2ccc(/C=C/C(=O)c3ccccn3)cc2)S1 | 64 (≈ 190 µM) | 128 (≈ 381 µM) | 64 (≈ 190 µM) | 32 (≈ 95.1 µM) | 22.78 | 64 (≈ 190 µM) | 64 (≈ 190 µM) | 128 (≈ 381 µM) | 34.68 | 2000 | 64 (≈ 190 µM) | 64 (≈ 190 µM) | 128 (≈ 381 µM) | 64 (≈ 190 µM) | 43.72 | 64 (≈ 190 µM) | Dose-dependent effect | 30.3 (≈ 90 µM)
5 | CC(=O)N1CCN(c2ccc(OCC3COC(Cn4ccnc4)(c4ccc(Cl)cc4Cl)O3)cc2)CC1 (stereo not drawn) [KETOCONAZOLE] |  | 16 (≈ 30.1 µM) | 16 (≈ 30.1 µM) |  |  |  |  |  |  |  | 16 (≈ 30.1 µM) |  |  |  |  | 16 (≈ 30.1 µM) |  | 
6 | CN(CCOc1ccc(CC2SC(=O)NC2=O)cc1)c1ccccn1 (stereo not drawn) [ROSIGLITAZONE] |  |  |  |  | 38.57 |  |  |  | 14.83 |  |  |  |  |  | 12.74 |  |  | 
7 | O=C1NC(=O)/C(=C/c2ccc(/C=C/C(=O)c3ccccc3)cc2)S1 | 256 (≈ 763 µM) | 512 (≈ 1530 µM) | 512 (≈ 1530 µM) | 512 (≈ 1530 µM) |  | 256 (≈ 763 µM) | 512 (≈ 1530 µM) | 256 (≈ 763 µM) | 11.51 | 2000 | 512 (≈ 1530 µM) | 512 (≈ 1530 µM) | 256 (≈ 763 µM) | 512 (≈ 1530 µM) | 15.61 | 512 (≈ 1530 µM) | Dose-dependent effect | 44.7 (≈ 133 µM)
8 | O=C1NC(=O)/C(=C/c2ccc(/C=C/C(=O)c3cccs3)cc2)S1 | 32 (≈ 93.7 µM) | 32 (≈ 93.7 µM) | 32 (≈ 93.7 µM) | 32 (≈ 93.7 µM) |  | 16 (≈ 46.9 µM) | 64 (≈ 187 µM) | 32 (≈ 93.7 µM) | 11.66 | 2000 | 32 (≈ 93.7 µM) | 16 (≈ 46.9 µM) | 32 (≈ 93.7 µM) | 32 (≈ 93.7 µM) | 13.71 | 32 (≈ 93.7 µM) | Dose-dependent effect | 4 (≈ 11.7 µM)
